This note sets out measurements from ChEMBL document CHEMBL4014261, “Design, Synthesis, and Antimicrobial Evaluation of a Novel Bone-Targeting Bisphosphonate-Ciprofloxacin Conjugate for the Treatment of Osteomyelitis Biofilms” (J Med Chem, 2017).

One data set deals with Pseudomonas aeruginosa. Description: Bactericidal activity against Pseudomonas aeruginosa ATCC 15442 biofilm using polystyrene as substrate assessed as reduction in colony forming units at 0.24 to 125 ug/ml after 24 hrs. Type of data set: functional. Summed up:
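Biofilms were started from a 1 McFarland suspension, allowed to adhere 4 h at 37 °C on HA discs or polystyrene well bottoms, then rinsed. They were exposed 24 h at 37 °C to TSB containing 0.24–125 mg/L compound. Cells were detached in 0.5% saponin by 1 min vortexing, serially diluted and plated on Columbia (S. aureus) or MacConkey (P. aeruginosa) agar, 37 °C, 24 h. Read-out was mean CFU/mm² ± SEM; HA area was measured by X-ray tomography.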

The subject of data set [1] is Rattus norvegicus. Nature of the data set: Toxicity in jawbone peri-implant osteomyelitis Sprague-Dawley rat model infected with Aggregatibacter actinomycetemcomitans assessed as signs of gross tolerability at 0.3 mg/kg, ip administered 3 times per week measured after 1 week post pharmacotherapy. Conditions: in vivo, 168 h. Type of data set: organism-based. The method, boiled down: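 Rats bearing infected palatal implants received i.p. dosing in sterile saline. They were observed during therapy for cutaneous injection-site reactions, inflammation and gross tolerability issues, and were euthanized one week after pharmacotherapy.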

Data set [2] relates to Staphylococcus aureus. Nature of the data set: Bactericidal activity against methicillin-susceptible Staphylococcus aureus ATCC 6538 planktonic cells assessed as reduction in bacterial growth at 15.6 ug/ml after 2 hrs by time kill assay.
Data set [3] has as its system Staphylococcus aureus. Description: Bactericidal activity against methicillin-sensitive Staphylococcus aureus ATCC 6538 planktonic cells assessed as reduction in bacterial growth at 31.25 ug/ml up to 1 hr by time kill assay relative to control. Type of data set: functional. More on the design: scale not given: the % may be the effect or the level left. Summed up:
(§1)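 Time-kill per CLSI on planktonic cultures, set up as the microdilution assay: 1 × 10^5 CFU/mL, 37 °C with shaking. A580 is read at 0, 1, 2, 4, 8, 16 and 24 h, and growth is expressed relative to untreated medium + microbes control. Concentrations are parent-antibiotic equivalents.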

In the next data set the test system is Hydroxyapatite. Description: Binding affinity to Hydroxyapatite at 1.95 to 250 ug/mL up to 24 hrs by spectroscopic analysis. The method, boiled down: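 HA spherules (final 10 mg/mL) in TSB were mixed with compound (final 0.24–250 mg/L). Absorbance at 275 nm was read at 0 h and after 24 h at 37 °C with shaking, and relative compound concentration was derived by comparing the two readings.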

For data set [4], the system named is Staphylococcus aureus. Nature of the data set: Potency index, ratio of ciprofloxacin bactericidal concentration to compound bactericidal concentration for Staphylococcus aureus ATCC 6538. Type of data set: functional.
The test system of data set [5] is Staphylococcus aureus. Description: Bactericidal activity against methicillin-resistant Staphylococcus aureus MR4-CIPS planktonic cells assessed as reduction in bacterial growth at 7.8 ug/ml after 24 hrs by time kill assay relative to control. The data set is classed as functional. Set-up: scale not given: the % may be the effect or the level left. Summed up: as §1

For data set [6], the system named is Aggregatibacter actinomycetemcomitans. Nature of the data set: Antibiofilm activity against Aggregatibacter actinomycetemcomitans infected in jawbone peri-implant osteomyelitis Sprague-Dawley rat model assessed as reduction in bacterial count in bone at 10 mg/kg, ip single dose measured after 1 week post pharmacotherapy. Type of data set: functional. More on the design: scale not given: the % may be the effect or the level left. The method, boiled down: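 Rats carried two titanium implants each, preinoculated with A. actinomycetemcomitans D7S-1 biofilm (10^9 CFU), placed bilaterally in palatal bone. One week after surgery, randomized groups received i.p. doses in sterile saline; the negative control was endotoxin-free saline. One week after treatment, 1 cm² peri-implant tissue and bone were homogenized in 0.5% saponin, serially diluted 10-fold and spread-plated on modified TSB (37 °C, 5% CO2, 48 h). Read-out was CFU/g and mean log10 reduction; analysts were blinded.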

For data set [7], the system named is Rattus norvegicus. Description: Toxicity in jawbone peri-implant osteomyelitis Sprague-Dawley rat model infected with Aggregatibacter actinomycetemcomitans assessed as signs of gross tolerability issue at 0.1 to 10 mg/kg, ip single dose measured after 1 week post pharmacotherapy. The data set is classed as organism-based. Particulars: in vivo, 168 h. Summed up:
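Rats carried two *Aa* (D7S-1) biofilm-coated miniature titanium implants (10^9 CFU) in the palatal bone, one on each side. Dosing began one week after surgery: a single intraperitoneal injection under anesthesia, in sterile physiological saline, with 2 rats per group. Injection-site reactions and gross tolerability were observed during therapy. Animals were euthanized one week after pharmacotherapy.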

For data set [8], the system named is Staphylococcus aureus. Description: Antibiofilm activity against Staphylococcus aureus ATCC 6538 assessed as CFU counts at 400 ug/mL pretreated with HA for 24 hrs followed by organism inoculation measured after 24 hrs (reference value: 4.5 x 10^10CFU). Type of data set: functional.
Data set [9] deals with Staphylococcus aureus. Description: Antibacterial activity against methicillin-sensitive Staphylococcus aureus ATCC 6538 planktonic cells at pH 5 after 24 hrs by microdilution method. The data set is classed as functional. Particulars: ATCC 6538, 24 h. Summed up: (§2)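 Planktonic ATCC 6538 was tested by microdilution in medium adjusted to pH 5 or pH 7.4 with KOH or HCl, with pH checked by universal indicator. MIC50 was determined at each pH.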
(In general: Broth dilution looks for growth in wells or tubes with falling amounts of substance.)

In data set [10] the test system is Staphylococcus aureus. Description: Antibiofilm activity against Staphylococcus aureus ATCC 6538 assessed as reduction in bacterial adherence to HA at 0.24 to 7.8 ug/ml pretreated with HA for 24 hrs followed by organism inoculation measured after 24 hrs. Type of data set: functional. The method, boiled down:
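HA spherules (final 10 mg/mL) in TSB were preincubated 24 h at 37 °C with shaking with compound (final 0.12–250 mg/L), then pelleted and the supernatant discarded. They were inoculated with 1 mL S. aureus at 10^5 CFU/mL. A580 was read at 0 and 24 h (37 °C, shaking) against controls without spherules and spherules without compound; spherules were also plated for CFU.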

Data set [11] relates to Staphylococcus aureus. Description: Bactericidal activity against methicillin-susceptible Staphylococcus aureus ATCC 6538 planktonic cells assessed as reduction in bacterial growth at 15.6 ug/ml after 24 hrs by time kill assay. Set-up: scale not given: the % may be the effect or the level left.
The test system of data set [12] is Staphylococcus aureus. Nature of the data set: Antibacterial activity against methicillin-sensitive Staphylococcus aureus isolate 1 planktonic cells after 24 hrs by microdilution assay. Particulars: isolate 1, 24 h. The data set is classed as functional. The method, boiled down:
(§3)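 Planktonic cells at 1 × 10^5 CFU/mL were exposed to compound, and A580 was read at 0 h and after 24 h at 37 °C with shaking. Controls were medium plus microbes, with 1% (v/v) DMSO where the solvent was used. Relative cell number was calculated against the control. Results were confirmed by subculture in fresh medium (48 h, 37 °C) and plating. Conjugate concentrations were expressed as parent-antibiotic equivalents.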

Data set [13] deals with Staphylococcus aureus. Description: Antibacterial activity against methicillin-resistant Staphylococcus aureus MR4-CIPS planktonic cells after 24 hrs by microdilution assay. The data set is classed as functional. Summed up:
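Broth microdilution: 100 µL of 1 × 10^5 CFU/mL inoculum with graded compound concentrations, read at 580 nm before and after 24 h at 37 °C with shaking to prevent biofilm formation. Relative cell number is taken against medium + microbes controls, with 1% DMSO in the ciprofloxacin control. Growth is confirmed by 48 h subculture in fresh medium and by plating. MIC is expressed as parent-antibiotic equivalents.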

Data set [14] concerns Staphylococcus aureus. Nature of the data set: Antibiofilm activity against Staphylococcus aureus ATCC 6538 assessed as CFU counts at 200 ug/mL pretreated with HA for 24 hrs followed by organism inoculation measured after 24 hrs (reference value: 4.5 x 10^10CFU). The data set is classed as functional.
The subject of data set [15] is Staphylococcus aureus. Description: Antibacterial activity against methicillin-sensitive Staphylococcus aureus isolate 5 planktonic cells after 24 hrs by microdilution assay. Type of data set: functional. Conditions: isolate 5, 24 h. The method, boiled down:
as §3

The test system of data set [16] is Staphylococcus aureus. Description: Antibacterial activity against methicillin-sensitive Staphylococcus aureus ATCC 6538 planktonic cells at pH 7.4 after 24 hrs by microdilution method. The data set is classed as functional. Particulars: ATCC 6538, 24 h. The method, boiled down: as §2

Converted amounts (≈) assume the structure as drawn. The source made the active and inactive calls. No cut-off for these calls is given here.

By MIC50 is commonly meant the lowest concentration that inhibits either 50% of growth or 50% of the strains tested, depending on the study. In general, MIC90 refers to an inhibitory concentration at the 90% level, which refers to growth in some studies and to a panel of isolates in others. By MIC is commonly meant the lowest concentration that inhibits growth of the organism. On to `O=C(O)c1cn(C2CC2)c2cc(N3CCN(C(=O)Oc4ccc(CC(P(=O)(O)O)P(=O)(O)O)cc4)CC3)c(F)cc2c1=O`, for which the result in the data set on Pseudomonas aeruginosa was inactive. Besides, the Activity result in the data set with Rattus norvegicus [1] is recorded as “Non-Toxic”; with Staphylococcus aureus [3], 100%; in the data set on Staphylococcus aureus [5], 50%; in data set [6], 99%; in the data set with Rattus norvegicus [7] it was “Non-Toxic”; with Staphylococcus aureus [11], 50%. For the same compound, the result with Staphylococcus aureus [2], in the data set on Hydroxyapatite, in the data set with Staphylococcus aureus [8], in the data set on Staphylococcus aureus [10] and with Staphylococcus aureus [14] was Active. Besides, in the data set with Staphylococcus aureus [4], the Ratio came out at 20. Besides, the MIC50 against Staphylococcus aureus [9] stood at 7.81 µg/mL (≈ 12.2 µM); in the data set on Staphylococcus aureus [16], 15.6 µg/mL (≈ 24.4 µM). Further, the MIC90 against Staphylococcus aureus [9] and against Staphylococcus aureus [16] was 31.2 µg/mL (≈ 48.9 µM) throughout. Further, the minimal inhibitory concentration (MIC) against Staphylococcus aureus [12] turned out to be 3.9 µg/mL (≈ 6.1 µM); against Staphylococcus aureus [13] it was 15.6 µg/mL (≈ 24.4 µM); with Staphylococcus aureus [15] it was 1.9 µg/mL (≈ 2.97 µM).
